Experimental data pooled from the literature.
Target: Alpha-glucosidase MAL12 (MAL12, Saccharomyces cerevisiae S288c, UniProt P53341)
Effect on: enzyme activity
Action: inhibitor

CCCCCCCCCCCC(=O)OCC(C)(C)CC1=C(O)C(=O)c2ccccc2C1=O  IC50: 2.6 µM
C[C@H]1CN(C(=O)Nc2ccc(C(F)(F)F)cc2)CCN1c1ccnc(Nc2ccc(Cl)c(OCc3ccccc3)c2)n1  IC50 (absorbance; pH 6.9): 1.5 µM
CC(=O)C1=C(C)n2c(=O)c3ccccc3c(=O)n2C1c1cn(-c2ccccc2)nc1-c1ccc(Cl)cc1 (stereo not drawn)  IC50 (absorbance): 359 µM
Nc1c(-c2ccccc2)nc2ncnn2c1-c1ccccc1Cl  IC50 (absorbance): 125 µM
COc1cc(O)c2c(c1)oc(=O)c1c3cc(O)c(O)cc3oc21  IC50 (absorbance): 39.1 µM
CC1(C)CC(=O)C2=C(C1)n1c(=O)c3ccccc3c(=O)n1C2c1cn(-c2ccccc2)nc1-c1ccc(Cl)cc1 (stereo not drawn)  IC50 (absorbance): 209 µM
C[C@@H]1CN(C(=O)Nc2ccc(C(F)(F)F)cc2)CCN1c1ccnc(Nc2ccc(Cl)cc2)n1  IC50 (absorbance; pH 6.9): 3.47 µM
CC1(C)CC(=O)C2=C(C1)n1c(=O)c3ccccc3c(=O)n1C2c1cn(-c2ccccc2)nc1-c1ccc([N+](=O)[O-])cc1 (stereo not drawn)  IC50 (absorbance): 285 µM
C[C@H]1CN(C(=O)Nc2ccc(Cl)c(Cl)c2)CCN1c1ccnc(Nc2ccc(Cl)cc2)n1  IC50 (absorbance; pH 6.9): 1.82 µM
CC(=O)C1=C(C)n2c(=O)c3ccccc3c(=O)n2C1c1cn(-c2ccccc2)nc1-c1ccc([N+](=O)[O-])cc1 (stereo not drawn)  IC50 (absorbance): 86.7 µM
CCCCCCCCCCCCCC(=O)OCC(C)(C)CC1=C(O)C(=O)c2ccccc2C1=O  IC50: 5.3 µM
Nc1c(-c2ccc(Cl)cc2)nc2ncnn2c1-c1cccs1  IC50 (absorbance): 82.4 µM
C[C@H]1CN(C(=O)Nc2ccc(C(F)(F)F)cc2)CCN1c1ccnc(Nc2ccccc2O)n1  IC50 (absorbance; pH 6.9): 5.13 µM
COc1ccc(-c2c(N)c(-c3ccc(C)cc3)nc3ncnn23)cc1  IC50 (absorbance): 89.3 µM
C[C@@H]1CN(C(=O)Nc2ccc(C(F)(F)F)cc2)CCN1c1ccnc(Nc2ccc(Cl)c(O)c2)n1  IC50 (absorbance; pH 6.9): 2.08 µM
